Tests used:
U2OS = assay: Multiplex assay against U2OS; format: toxicity, cell-based; settings: human
In short: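 Tubulin, mitochondrial-mass and membrane-permeability phenotypes are per cents of healthy-nucleus cells. Cells were gated by CellPathfinder machine learning into Hoechst high-intensity objects or normal cells, normal cells into healthy, pyknosed or fragmented nuclei, and pyknosed cells into mitotic or apoptotic. Before that, live cells stained at seeding with Hoechst33342, BioTracker Green Microtubule Cytoskeleton Dye, MitoTracker Red and Annexin V Alexa Fluor 680 were imaged on a CQ1 microscope at 37°C and 5% CO2 after compound addition.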

HEK-293T = assay: Incucyte cell viability with HEK293T; format: toxicity, cell-based; settings: human, 10 µM, compound concentration 10 uM; further: filed as whole numbers so only -1 and 0 and 1 occur
[1] = 24 h, 10 µM, compound concentration 10 uM, replicate 1
[2] = 24 h, 10 µM, compound concentration 10 uM, replicate 2
[3] = 48 h, 1 µM, compound concentration 1 uM, replicate 1
[4] = 48 h, 1 µM, compound concentration 1 uM, replicate 2
[5] = 48 h, 10 µM, compound concentration 10 uM, replicate 1
[6] = 48 h, 10 µM, compound concentration 10 uM, replicate 2

With `CCCCN(CC)c1nc(C)nc2c1c(C)cn2-c1c(C)cc(C)cc1C.Cl` as the compound, how does the “Total Cell Count” value (U2OS; 24 h, 1 µM, compound concentration 1 uM, replicate 2) read?
The value was 116.

What about the “Population Apoptotic (%)” value (U2OS; [1]) of the same compound?
Its value is 68%.

What about the “Population Fragmented Nuclei (%)” value (U2OS; [1]) of the same compound?
The value was 19%.

And the “Population Healthy Nuclei (%)” value (U2OS; [1])?
Its value is 62%.

And the “Population Hoechst High Intensity Objects (%)” value (U2OS; [1])?
The value was 5%.

What about the “Population Membrane Permeable-Phenotype (%)” value (U2OS; [1]) of the same compound?
Its value is 2%.

What about the “Population Mitochondria Different-Phenotype (%)” value (U2OS; [1]) of the same compound?
The value was 48%.

And the “Population Mitotic Cells (%)” value (U2OS; [1])?
Its value is 32%.

And the “Population Normal (%)” value (U2OS; [1])?
The value was 94%.

What about the “Population Pyknosed Nuclei (%)” value (U2OS; [1]) of the same compound?
Its value is 17%.

And the “Population Tubulin-Different-Phenotype (%)” value (U2OS; [1])?
The value was 26%.

What about the “Total Cell Count” value (U2OS; [1]) of the same compound?
Its value is 152.

What about the “Population Apoptotic (%)” value (U2OS; [2]) of the same compound?
The value was 25%.

And the “Population Fragmented Nuclei (%)” value (U2OS; [2])?
Its value is 8%.

What about the “Population Healthy Nuclei (%)” value (U2OS; [2]) of the same compound?
Its value is 80%.

What about the “Population Hoechst High Intensity Objects (%)” value (U2OS; [2]) of the same compound?
The value was 4%.

What about the “Population Membrane Permeable-Phenotype (%)” value (U2OS; [2]) of the same compound?
The value was 3%.

What about the “Population Mitochondria Different-Phenotype (%)” value (U2OS; [2]) of the same compound?
The value was 54%.

And the “Population Mitotic Cells (%)” value (U2OS; [2])?
The value was 75%.

What about the “Population Normal (%)” value (U2OS; [2]) of the same compound?
The value was 95%.

And the “Population Pyknosed Nuclei (%)” value (U2OS; [2])?
Its value is 11%.

And the “Population Tubulin-Different-Phenotype (%)” value (U2OS; [2])?
The value was 21%.

What about the “Total Cell Count” value (U2OS; [2]) of the same compound?
The value was 74.

And the “Population Apoptotic (%)” value (U2OS; [3])?
Its value is 27%.

And the “Population Fragmented Nuclei (%)” value (U2OS; [3])?
The value was 5%.

And the “Population Healthy Nuclei (%)” value (U2OS; [3])?
Its value is 86%.

What about the “Population Hoechst High Intensity Objects (%)” value (U2OS; [3]) of the same compound?
Its value is 3%.

And the “Population Membrane Permeable-Phenotype (%)” value (U2OS; [3])?
The value was 0%.

And the “Population Mitochondria Different-Phenotype (%)” value (U2OS; [3])?
Its value is 10%.

What about the “Population Mitotic Cells (%)” value (U2OS; [3]) of the same compound?
Its value is 72%.

And the “Population Normal (%)” value (U2OS; [3])?
Its value is 96%.

What about the “Population Pyknosed Nuclei (%)” value (U2OS; [3]) of the same compound?
Its value is 7%.

And the “Population Tubulin-Different-Phenotype (%)” value (U2OS; [3])?
The value was 7%.

And the “Total Cell Count” value (U2OS; [3])?
Its value is 253.

And the “Population Apoptotic (%)” value (U2OS; [4])?
Its value is 28%.

And the “Population Fragmented Nuclei (%)” value (U2OS; [4])?
Its value is 8%.

What about the “Population Healthy Nuclei (%)” value (U2OS; [4]) of the same compound?
The value was 82%.

And the “Population Hoechst High Intensity Objects (%)” value (U2OS; [4])?
Its value is 1%.

And the “Population Membrane Permeable-Phenotype (%)” value (U2OS; [4])?
The value was 8%.

What about the “Population Mitochondria Different-Phenotype (%)” value (U2OS; [4]) of the same compound?
The value was 14%.

And the “Population Mitotic Cells (%)” value (U2OS; [4])?
The value was 71%.

And the “Population Normal (%)” value (U2OS; [4])?
Its value is 98%.

And the “Population Pyknosed Nuclei (%)” value (U2OS; [4])?
Its value is 8%.

And the “Population Tubulin-Different-Phenotype (%)” value (U2OS; [4])?
The value was 13%.

And the “Total Cell Count” value (U2OS; [4])?
The value was 170.

What about the “Population Apoptotic (%)” value (U2OS; [5]) of the same compound?
Its value is 39%.

What about the “Population Fragmented Nuclei (%)” value (U2OS; [5]) of the same compound?
The value was 18%.

What about the “Population Healthy Nuclei (%)” value (U2OS; [5]) of the same compound?
The value was 68%.

What about the “Population Hoechst High Intensity Objects (%)” value (U2OS; [5]) of the same compound?
Its value is 6%.

And the “Population Membrane Permeable-Phenotype (%)” value (U2OS; [5])?
Its value is 4%.

And the “Population Mitochondria Different-Phenotype (%)” value (U2OS; [5])?
Its value is 30%.

What about the “Population Mitotic Cells (%)” value (U2OS; [5]) of the same compound?
The value was 60%.

And the “Population Normal (%)” value (U2OS; [5])?
The value was 93%.

What about the “Population Pyknosed Nuclei (%)” value (U2OS; [5]) of the same compound?
The value was 12%.

What about the “Population Tubulin-Different-Phenotype (%)” value (U2OS; [5]) of the same compound?
Its value is 26%.

What about the “Total Cell Count” value (U2OS; [5]) of the same compound?
Its value is 192.

And the “Population Apoptotic (%)” value (U2OS; [6])?
Its value is 38%.

What about the “Population Fragmented Nuclei (%)” value (U2OS; [6]) of the same compound?
Its value is 9%.

What about the “Population Healthy Nuclei (%)” value (U2OS; [6]) of the same compound?
The value was 71%.

What about the “Population Hoechst High Intensity Objects (%)” value (U2OS; [6]) of the same compound?
Its value is 5%.

What about the “Population Membrane Permeable-Phenotype (%)” value (U2OS; [6]) of the same compound?
The value was 6%.

And the “Population Mitochondria Different-Phenotype (%)” value (U2OS; [6])?
Its value is 38%.

And the “Population Mitotic Cells (%)” value (U2OS; [6])?
Its value is 61%.

What about the “Population Normal (%)” value (U2OS; [6]) of the same compound?
Its value is 94%.

And the “Population Pyknosed Nuclei (%)” value (U2OS; [6])?
Its value is 18%.

What about the “Population Tubulin-Different-Phenotype (%)” value (U2OS; [6]) of the same compound?
Its value is 12%.

What about the “Total Cell Count” value (U2OS; [6]) of the same compound?
Its value is 119.

And the “Growth Rate” value (HEK-293T; 0 h, replicate number 1, timepoint 0 hours)?
Its value is 0.

And the “Growth Rate” value (HEK-293T; 6 h, replicate number 1, timepoint 6 hours)?
The value was 0.

What about the “Growth Rate” value (HEK-293T; 12 h, replicate number 1, timepoint 12 hours) of the same compound?
Its value is 0.

What about the “Growth Rate” value (HEK-293T; 18 h, replicate number 1, timepoint 18 hours) of the same compound?
The value was 0.

What about the “Growth Rate” value (HEK-293T; 24 h, replicate number 1, timepoint 24 hours) of the same compound?
The value was 0.

From ChEMBL document CHEMBL4689842, “EUbOPEN Chemogenomics Library wave 1” (2021)
